Bioassay records: PubChem, Sanford-Burnham Center for Chemical Genomics
mIAP act – activators of mouse IAP, primary screen, biochemical, luminescence, uHTS; activation factor at 10 µM; AID 2805, 2010; intestinal alkaline phosphatase [Mus musculus]; muIAP, CDP-Star luminescence, 30 min; active compounds read high; 1 = vehicle-only enzyme signal, 0 = enzyme-free wells; hit rate 0.24% among 330,000;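 active = activation factor of at least 2 at 20 µM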
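System: mouse IAP enzyme. Reagent: CDP-Star chemiluminescent phosphatase substrate. Benchmarks: DMSO wells, no-enzyme wells. Times: 30 min enzyme-substrate-compound incubation at room temperature. Detection: luminescence from enzymatic CDP-Star hydrolysis. Doses: test compounds delivered from DMSO solution.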
bIAP inh – bovine intestinal alkaline phosphatase inhibitors, primary screen, selectivity assay for TNAP inhibitor project, biochemical, bovine IAP, CDP-star luminescence; alkaline phosphatase, intestinal [Bos taurus]; purified bovine IAP, 30 min; inhibition, % at 20 µM; 190,000 tested, under 10 active; AID 1019, 2008;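 active = over 50% inhibition of intestinal alkaline phosphatase at 20 µM in the single-dose screen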
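System: purified bovine intestinal alkaline phosphatase (IAP) enzyme; Input: IAP diluted 1/65,000,000 in the well; Measured by: CDP-star luminescence signal; Compound dosing: 20 µM single dose; Incubation: 30 min reaction at room temperature.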
hIAP inh – human IAP inhibitors, primary screen, biochemical, luminescence, uHTS; inhibition, % at 10 µM; purified IAP, CDP-Star luminescence, 30 min; hit rate 0.12% among 330,000;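 active = inhibition reaching a set limit with compound at 10 µM in the primary screen, cut at about 35% in these data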
Target sequence (P09923 whole entry, looked up): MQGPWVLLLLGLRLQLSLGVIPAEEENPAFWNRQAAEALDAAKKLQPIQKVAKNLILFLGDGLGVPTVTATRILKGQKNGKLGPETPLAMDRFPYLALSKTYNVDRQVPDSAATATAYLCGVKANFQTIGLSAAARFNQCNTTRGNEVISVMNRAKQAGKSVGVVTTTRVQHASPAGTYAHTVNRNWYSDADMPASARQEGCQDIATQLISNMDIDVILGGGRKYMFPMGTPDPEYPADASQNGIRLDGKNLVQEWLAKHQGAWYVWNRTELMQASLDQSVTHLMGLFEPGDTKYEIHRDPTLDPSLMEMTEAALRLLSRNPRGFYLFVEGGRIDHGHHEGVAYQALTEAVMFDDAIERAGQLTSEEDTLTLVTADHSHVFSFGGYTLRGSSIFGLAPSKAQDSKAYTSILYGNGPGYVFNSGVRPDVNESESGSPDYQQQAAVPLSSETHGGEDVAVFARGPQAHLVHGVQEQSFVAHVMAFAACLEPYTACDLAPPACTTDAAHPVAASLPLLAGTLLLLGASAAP
hIAP act – human IAP activators, primary screen, biochemical, luminescence, uHTS; Intestinal-type alkaline phosphatase (Homo sapiens), P09923; purified human IAP, CDP-Star luminescence, 30 min; active compounds read high; 1 = vehicle-only enzyme, 0 = enzyme-free background; activation factor at 10 µM; hit rate 0.16% among 330,000; AID 2524, 2010;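 active = activation factor of the enzyme at least 2-fold when tested at 20 µM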
bIAP activator – bovine intestinal alkaline phosphatase activators, primary screen, biochemical, bovine IAP, CDP-star luminescence | purified bovine IAP, 30 min; active compounds read high; fold of DMSO-control signal, blank-subtracted | activation factor at 20 µM | hit rate 0.17% among 200,000 | AID 1016, 2008;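 active = activation factor of 2 or more at 20 µM, a signal rise over negative controls twice the positive control's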
mIAP inh – inhibitors of mouse IAP, primary screen, biochemical, luminescence, uHTS. purified mouse IAP, CDP-Star luminescence, 30 min. inhibition, % at 10 µM. hit rate 0.2% among 330,000. AID 2806, 2010;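 active = inhibition of at least 40% at 10 µM in the primary screen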
hIAP act confirm – human IAP activators, confirmation, biochemical, luminescence, single concentration, uHTS hits; shares compounds with hIAP act; purified IAP, CDP-Star luminescence, 30 min; active compounds read low; activation (%Activity, negative = activation), % at 8.3 µM; hit rate 10% among 880;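 active = at least twofold enzyme activation in any of six single-dose repeats, which the averaged readout prints as negative percent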
A number is an active result; . = inactive; / = no result shown; + = active, no number. Shown are actives, neighbours in structure and some others; about 0.72% of the full set was active somewhere.

SMILES	mIAP act	bIAP inh	hIAP inh	hIAP act	bIAP activator	mIAP inh	hIAP act confirm
O=C(NC(=S)NCc1ccccc1)c1cccs1	.	/	40.0	.	/	.	.
COc1ccc(C(=O)NC(=S)Nc2nc(-c3ccc(OC)c(Br)c3)cs2)cc1Br	.	/	38.0	.	/	.	.
Cc1ccc(Cl)cc1NC(=O)C(=O)N/N=C/c1ccc2c(c1)OCO2	.	/	.	2.16	/	.	.
COc1ccc(CCNC(=O)c2cc(-c3ccc(C)cc3O)n[nH]2)cc1OC	.	.	.	2.15	.	.	.
Cc1cc(NS(=O)(=O)c2ccc(NC(=O)C(C)Oc3ccc4c(C)cc(=O)oc4c3)cc2)no1 (stereo unspecified)	.	.	.	2.62	.	.	.
C/C(=N\NC(=O)CNC(=O)c1cccs1)c1ccc(Cl)c(Cl)c1	.	/	.	.	/	.	/
CS(=O)(=O)c1nc([N+](=O)[O-])nn1CCCc1ccccc1	.	/	.	.	/	.	/
Cc1ccccc1NC1=NC2(CCCC2)N=C(N)N1	.	.	.	.	.	.	/
Cc1cc(O)c(CN(C)C)c2c1C(=O)/C(=C/c1ccco1)O2	.	/	.	.	/	.	/
O=C(CS(=O)CC(=O)NC12CC3CC(CC(C3)C1)C2)Nc1ccc(F)cc1 (stereo unspecified)	.	/	.	.	/	.	/
Cc1ccc(-n2ncc3c(=O)n(CC(N)=O)cnc32)cc1C	.	/	.	.	/	.	/
CC(C)N(CCO)Cc1nc(C(c2ccccc2)c2ccccc2)no1	.	/	.	.	/	.	/
CCn1c(C)nc2cc(C(=O)NNC(=S)Nc3ccc(Cl)cc3Cl)ccc21	.	.	.	2.1	.	.	.
CCc1ccc(NC(=O)C2CCN(S(=O)(=O)c3ccc4c(c3)N(C(C)=O)CCO4)CC2)cc1	.	/	38.9	.	/	.	.
CCN(CC)S(=O)(=O)c1ccc(C(=O)Nc2cccc(C)c2)cc1	.	.	.	.	.	.	/
O=C(CCCN1C(=O)NC2(CCCC2)C1=O)Nc1ccc(Cl)c(S(=O)(=O)N2CCOCC2)c1	.	/	.	.	/	.	/
Cc1ccc(-n2c(Cc3ccccc3)nnc2SCC(=O)NNC(=O)Cc2ccccc2)cc1	.	.	.	2	.	.	.
CSc1ccccc1NC(=S)NCc1ccc(Cl)cc1	.	/	40	.	/	.	.
COc1ccc(CC(=O)NNC(=O)c2cc(C)[nH]n2)cc1	.	/	.	.	/	.	/
COc1ccc(NC(=O)C2CCC(C(C)(C)C)CC2)cc1S(=O)(=O)N1CCOCC1 (stereo unspecified)	.	/	.	.	/	.	/
CCC1CCCCN1C(=O)c1ccc(OC2CCN(C(=O)CCOC)CC2)cc1 (stereo unspecified)	.	/	.	.	/	.	/
CCn1c(C)nc2cc(C(=O)N/N=C/c3ccccc3)ccc21	.	.	.	.	.	.	/
Cc1ccc(-n2nc(C)c3c2OC(N)=C(C#N)C3c2ccncc2)cc1 (stereo unspecified)	.	.	.	.	.	.	/
NC1=NN=C(N2N=C(c3ccco3)CC2(O)C(F)(F)F)n2ncnc2C1 (stereo unspecified)	.	.	.	2.53	.	.	.
COc1ccc(-c2ccc(OC)cc2C(=O)O)cc1	.	.	35.9	.	.	.	.
SMILES	mIAP act	bIAP inh	hIAP inh	hIAP act	bIAP activator	mIAP inh	hIAP act confirm
CCCCC#Cc1cncc(C(=O)N/N=C/c2cccc(OC)c2)c1	.	/	40	.	/	.	.
CCC1CCCCN1C(=O)CSc1nnc(CNC(=O)c2c(F)cccc2Cl)o1 (stereo unspecified)	.	/	.	.	/	.	/
S=c1[nH]nc(-c2cc(-c3ccccc3)n[nH]2)n1/N=C/c1ccc(Cl)cc1	.	/	.	2	/	.	.
O=C(NNC(=S)NCc1ccco1)c1ccc(Cl)s1	.	.	.	.	.	.	/
COc1cccc(/C=N/Nc2nn3cnnc3c3ccccc23)c1O	.	.	.	2	.	.	.
CCc1ccc(OCC(=O)Nc2ncn[nH]2)cc1	.	.	.	2.06	.	.	.
Cc1cc2nc(C3CCN(Cc4nnnn4Cc4cccs4)CC3)[nH]c2cc1C	.	/	37	.	.	.	.
Cc1ccc(S(=O)(=O)N2CCN(C(=O)CCn3cncn3)CC2)cc1	.	/	36.0	.	/	.	.
Cc1nnc(NC(=O)CSc2nnc(C)c(=O)n2N)s1	.	/	.	.	/	.	/
CCOc1cccc(OCCOCCOc2ccccc2C(C)=O)c1	.	.	.	2.24	.	.	-219.0
O=C(Cn1nnc2ccccc2c1=O)NCCc1ccc(Cl)cc1Cl	.	.	36.7	.	.	.	.
O=C(NCc1ccc(Cl)cc1Cl)C1CCN(S(=O)(=O)c2ccc3c(c2)OCCCO3)CC1	2.6	.	.	.	.	.	/
COCCNC(=S)Nc1cc2oc3ccccc3c2cc1OC	.	/	.	.	/	.	/
CC1=Nc2ccccc2N=C(NC(=O)CSC(=S)N2CCCCC2)C1c1ccccc1 (stereo unspecified)	.	/	.	.	/	.	/
Cc1ccc(S(=O)(=O)NCCC(=O)NNC(=O)c2ccccc2Cl)cc1C	.	/	.	.	/	.	/
COc1cc(/C=C2/C(=O)N(c3cccc(Br)c3)N=C2C)cc(OC)c1O	.	/	35.7	.	/	.	.
Cc1ccc(NC(=S)NC(NC(=O)c2ccco2)C(Cl)(Cl)Cl)cc1 (stereo unspecified)	.	.	.	.	.	.	/
Cc1ccccc1N1CCN(C(=O)c2ccccc2NC(=O)/C=C\C(=O)O)CC1	.	.	37.1	.	.	.	.
CC(C)NC(=O)Nc1ccc2c(c1)C(=O)N([C@H](C)CO)C[C@H](C)[C@@H](CN(C)C(=O)NC1CCCCC1)O2	.	/	.	.	/	.	/
Cc1cc(Br)ccc1SCC(=O)OC/C(O)=C(\C#N)c1nc2ccccc2[nH]1	.	/	.	2.4	/	.	-67
CCOc1cccc(/C=N/NC(=S)Nc2cc(S(=O)(=O)N3CCOCC3)ccc2N2CCOCC2)c1O	.	.	.	2.13	.	.	.
O=C(N/N=C/c1cccc(O)c1)c1cc(-c2ccccc2)nc2ccccc12	.	/	.	.	/	.	/
Cc1noc(C)c1COc1ccc(C(=O)OCC(=O)Nc2ccc(S(N)(=O)=O)cc2)cc1	.	/	.	.	/	.	/
CCN(CC)C(=O)COc1ccc(S(=O)(=O)N2CCOCC2)cc1	.	.	.	2.45	.	.	.
COc1ccc(/C=C2/C(=O)N(c3ccccc3)N=C2C)cc1OC	.	/	.	.	/	.	/
O=C(CNS(=O)(=O)c1ccccc1)NNC(=O)C(Cl)Cl	.	.	.	2.2	.	.	.
CCCCN1C(=O)C(=O)N(CC(=O)N2CCc3ccccc32)C1=O	.	/	.	.	/	.	/
